Assay results collected from several papers.
Target: Dual specificity tyrosine-phosphorylation-regulated kinase 1A (DYRK1A, Homo sapiens, UniProt Q13627)

Cc1cnc(Nc2ccc(C(=O)N3CCC(N4CCCC4)CC3)cc2)nc1-c1cc2ccccc2s1
remaining binding (binding, competition with immobilised ligand; 1 µM): 19%

CN(CCCC(F)(F)F)c1nccc(-c2cnn3ncccc23)n1
remaining binding (binding; 1 µM): 35%

CSc1cccnc1N1CCN(Cc2nc3ccccc3[nH]2)CC1
remaining binding (cell-free assay, competition with immobilised ligand; 1 µM): 79%

O=C(NCC1CCOCC1)c1n[nH]cc1NC(=O)c1c(F)cccc1F
remaining binding (binding, competition with immobilised ligand; 1 µM): 0.4%

O=C(O)[C@H]1[C@H](Cn2nnc3ccccc3c2=O)CC[C@@H]1C(=O)c1ccc(OCCC2CCOCC2)cc1
remaining binding (cell-free assay, competition with immobilised ligand; 1 µM): 85%

C[C@@H](c1ccc(-n2cnc3c(N)ncnc32)cc1)N1CCc2nn(C)c(Cc3ccccc3)c2C1=O
remaining binding (binding, competition with immobilised ligand; 0.1 µM): 80%

CN([C@@H]1CCc2c(CC(=O)O)c3ccccc3n2C1)S(=O)(=O)c1ccc(F)cc1
remaining binding (cell-free assay, competition with immobilised ligand; 1 µM): 69%

CNC(=O)[C@@H]1CC[C@@H](n2c(-c3ccc4cnccc4c3)nc3ccc(C(=O)NCc4cccc(C(N)=O)c4)cc32)C1
remaining binding (binding, competition with immobilised ligand; 1 µM): 100%

CCOCCn1cc(C(=O)Nc2ccc(-n3nc(-c4cccnc4)cc3C(F)(F)F)cn2)ccc1=O
remaining binding (cell-free assay, competition with immobilised ligand; 1 µM): 77%

C=CC(=O)N1CCC(C(=O)NCC(=O)N2CCN(c3nc(-c4cnc(N)nc4C(F)F)nc(N4CCOCC4)n3)CC2)CC1
remaining binding (binding, competition with immobilised ligand; 1 µM): 94%

O=C(NCCCN1CCOCC1)c1ccc(Nc2nccc(-c3cc4ccccc4s3)n2)cc1
remaining binding (binding, competition with immobilised ligand; 1 µM): 41%

CCN1CCN(Cc2ccc(C(=O)Nc3ccc(C)c(Oc4ccc5c(c4)CC(=O)N5)c3)cc2C(F)(F)F)CC1
remaining binding (binding, competition with immobilised ligand; 1 µM): 96%

O=C(c1ccc(Nc2ncc(Cl)c(-c3ccc(Cl)s3)n2)cc1)N1CCC(N2CCCC2)CC1
remaining binding (binding, competition with immobilised ligand; 1 µM): 1.8%

c1cncc(-c2cccc(Nc3nccc(NC4CCCCC4)n3)c2)c1
remaining binding (binding, competition with immobilised ligand; 10 µM): 26%
